Screening results from PubChem BioAssay.
In the library only some 2.1% were active in any assay of this set; here they are far more common.
PDI inh – PDI (human) enzyme inhibition; P07237; PDI insulin aggregation turbidity, A650, 90 min; inhibition, % at 10 µM; 350,000 compounds, 0.052% hits; AID 588391;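 active means mean inhibition across replicates of 30% or more, whatever share of single replicates reach that level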
ERp5 inh – ERp5 (human) disulfide isomerase inhibition. inhibition, % at 9.99 µM. AID 651711. Q15084. ERp5 insulin aggregation, absorbance 650 nm, 90 min. 350,000 compounds, 0.05% hits;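 active means mean replicate inhibition above about 25%, with every replicate also reaching it, limit read from the data, passing the limit was not always enough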
Target sequence (Q15084 whole entry, looked up): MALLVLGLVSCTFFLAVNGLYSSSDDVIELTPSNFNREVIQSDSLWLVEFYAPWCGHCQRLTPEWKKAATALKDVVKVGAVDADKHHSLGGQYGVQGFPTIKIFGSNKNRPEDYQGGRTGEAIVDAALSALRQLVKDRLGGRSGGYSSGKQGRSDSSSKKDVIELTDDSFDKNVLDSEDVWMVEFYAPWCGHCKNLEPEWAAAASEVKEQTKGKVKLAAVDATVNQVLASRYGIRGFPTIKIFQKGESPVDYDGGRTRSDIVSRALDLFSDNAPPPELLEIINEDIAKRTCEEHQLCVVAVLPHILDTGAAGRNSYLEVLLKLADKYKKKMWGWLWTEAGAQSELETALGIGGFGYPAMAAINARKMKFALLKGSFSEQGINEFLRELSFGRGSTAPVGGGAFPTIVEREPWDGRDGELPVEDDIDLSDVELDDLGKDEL
AF4-AF9 inh – inhibitors of human MLL-AF4/AF9 interaction; P42568; inhibition, % at 10 µM; 350,000 compounds, 0.47% hits; AlphaScreen, biotin-AF4 peptide binding to FLAG-AF9; AID 651704;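 active means every replicate reaching a set inhibition limit, whatever the replicate mean, cut at about 25% in these data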;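 further: 0% = plate neutral control median and 100% = total signal loss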
ARNT-TACC3 inh – disruptors of human ARNT/TACC3 interaction | Q9Y6A5 | AlphaScreen His-ARNT PAS-B/GST-TACC3 binding, luminescence; TACC3 fragment carries E629A point mutation | inhibition, % at 9.99 µM | 390,000 compounds, 0.66% hits;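 active means mean inhibition of replicates at least 50% and at least half of replicates each reaching 50%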;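 further: 0% = complete ARNT plus TACC3 wells and 100% = ARNT alone without TACC3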
FN deposition inh – fibronectin deposition inhibition. 350,000 compounds, 0.086% hits. inhibition, % at 12.6 µM. AH1F fibroblasts, Alexa488-fibronectin deposition fluorescence, overnight. AID 743247;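 active means mean inhibition across replicates of 30% or more, regardless of how many single replicates reach that level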;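 further: positive control wells lacked labelled fibronectin entirely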
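material = AH1F fibroblast monolayer depositing Alexa488-labelled fibronectin into matrix | amount = 10000 AH1F cells/well | buffer or medium = DMEM plus 2% serum, read in PBS | incubation = 1 h cell adhesion before compound, then overnight fibronectin incubation | detection = fluorescence at 485 nm excitation, 525 nm emission | evaluation = percent inhibition as loss of matrix-bound fibronectin fluorescence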
FGF22 binding – binders of recombinant human FGF22 by thermal shift | activity (Tm shift, normalised), % at 9.99 µM | SYPRO orange fluorescence; percent of sucrose octasulfate shift, DMSO zero | 340,000 compounds, 1.5% hits | Q9HCT0;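 active means mean Tm shift, scaled 0 neutral to 100 positive control, at about 1.3% or above, every replicate too, limit read from the data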
Target sequence (Q9HCT0 whole entry, looked up): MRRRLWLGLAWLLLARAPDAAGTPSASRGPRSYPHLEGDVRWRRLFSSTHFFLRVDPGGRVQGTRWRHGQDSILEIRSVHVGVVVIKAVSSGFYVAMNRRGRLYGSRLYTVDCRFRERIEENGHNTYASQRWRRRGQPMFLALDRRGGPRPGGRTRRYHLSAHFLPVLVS
An asterisk follows results filed as active; . = no result shown; + = active, no number; ! = not active in a repeat.

SMILES | PDI inh | ERp5 inh | AF4-AF9 inh | ARNT-TACC3 inh | FN deposition inh | FGF22 binding
COc1cc(OC)c2c(-c3ccccc3)cc(=O)oc2c1C(CCN1CCCC(C)C1)c1ccc2c(c1)OCO2 (centres undefined) | -5 | -5 | 32* | 13 | 10 | 0
Cc1cc([N+](=O)[O-])nn1CCCC(=O)Nc1sc2c(c1C(N)=O)CCC(C)C2 (centres undefined) | 0 | -3 | 28* | . | -1 | 0
O=C(C[C@@H]1CC[C@@H]2[C@H](COC[C@H](O)CN2C(=O)c2ccc3c(c2)OCO3)O1)NCCN1CCCCC1 | . | -1 | -1 | -6 | -3 | 0
CC(C)OC(=O)CSc1nc(Cc2cccs2)nc2ccccc12 | -6 | -6 | 3 | . | 10 | 44*
CCOc1ccccc1NC(=S)Nc1ccc2cn[nH]c2c1 | 6 | 5 | -5 | + | -7 | 0
Cc1ccccc1NC(=S)N(Cc1ccccn1)Cc1ccccc1Cl | 2 | 2 | 1 | -17 | . | 0
C[C@@H]1CN([C@H](C)CO)C(=O)c2cc(NC(=O)Cc3cn(C)c4ccccc34)ccc2O[C@@H]1CN(C)S(C)(=O)=O | . | -1 | 3 | 2 | . | 0
Cc1ccc(-n2nc(C)c3c(C)c(CCC(=O)Nc4ccc(CN5CCCC5)cc4)c(C)nc32)cc1 | 8 | 4 | 27* | 42 | 7 | 0
CCN(CC)S(=O)(=O)c1cc(NC(=O)CN2C(=O)NC3(CCCc4ccccc43)C2=O)ccc1C (centres undefined) | 1 | 4 | 2 | 3 | 7 | 0
C=CCc1cccc(/C=N/NC(=O)C[n+]2ccccc2)c1O | -85 | 0 | 20 | 80* | 9 | 0
CC(=O)Nc1c(O)nc(SC/C=C/CSc2nc(O)c(NC(C)=O)c(=O)[nH]2)[nH]c1=O | -6 | 1 | -3 | -1 | 2 | 43*
NC(=O)CNc1n[nH]c(=S)[nH]c1=O | -11 | -5 | -3 | . | 0 | 43*
C[C@@H]1CN([C@@H](C)CO)C(=O)c2cccc(NC(=O)Nc3ccc4c(c3)OCO4)c2O[C@@H]1CN(C)CC1CC1 | . | 7 | 25* | . | . | .
O=C(c1ccccc1)c1c2c(cc3sc4ccccc4[n+]13)-c1cccc3cccc-2c13 | -3 | . | . | 23 | -1 | .
COc1ccc(C2=NCCn3c2c2ccc(C(F)(F)F)cc2[n+]3[O-])cc1 | -4 | 4 | . | 5 | -3 | 0
COc1ccc(-c2cnc3c(c2)C(=O)N([C@@H](C)CO)C[C@H](C)[C@@H](CN(C)S(C)(=O)=O)O3)cc1 | . | 2 | -1 | -9 | -4 | 0
COCc1[nH]nc2c1C(c1c(F)cccc1Cl)C(C#N)=C(N)O2 (centres undefined) | -1 | . | . | -8 | . | .
Clc1ccc(CCNc2ncnc3nc[nH]c23)cc1 | 2 | 4 | 1 | -8 | 2 | 0
C[C@H](CO)N1C[C@H](C)[C@H](CN(C)C(=O)Nc2ccc(F)cc2)Oc2ccc(N(C)C)cc2C1=O | . | 2 | 2 | . | . | 0
CCc1cc(CNC(=O)CC2C(=O)NCCN2Cc2cccc(OC)c2)on1 (centres undefined) | -5 | 0 | 0 | 5 | -13 | 44*
O=C(COC(=O)/C=C/c1cccs1)Nc1ccccc1Cl | -20 | -3 | -7 | 2 | -2 | 43*
CCOC(=O)c1c2c(n(Cc3ccccc3)c1C)C(=O)C(=O)c1ccccc1-2 | 13 | -4 | 5 | 0 | 30* | 0
CCC(=O)Nc1ccc2c(c1)C(=O)N(C)[C@H]1CC[C@@H](CC(=O)N3CCc4ccccc4C3)O[C@H]1CO2 | . | . | . | . | 3 | .
CN1CCN(NC(=S)NC(C)(C)CC(C)(C)C)CC1 | 0 | -4 | -2 | . | -7 | 43*
Oc1c(Br)cc(Br)cc1/C=N/Nc1ccc(Cl)nn1 | -8 | -3 | -2 | 3 | 10 | 0
SMILES | PDI inh | ERp5 inh | AF4-AF9 inh | ARNT-TACC3 inh | FN deposition inh | FGF22 binding
COc1cccc(NC(=O)CSc2nn3c(=O)c(C)nnc3s2)c1 | 2 | -11 | -4 | 67* | . | 0
CN(C)CC(C)(C)CNC(=O)CC1C(=O)NCCN1Cc1ccc(-c2ccccc2)cc1 (centres undefined) | 6 | 2 | 4 | -2 | -9 | 0
C[C@H](CO)N1C[C@H](C)[C@@H](CN(C)Cc2ccc3c(c2)OCO3)Oc2ccc(NC(=O)Cc3ccccc3)cc2C1=O | . | 1 | 2 | 3 | . | 1
COCC(=O)N1CC2(C1)[C@@H](c1ccc(-c3ccc(F)cc3)cc1)[C@@H](CO)N2C(C)=O | . | 2 | 1 | . | . | 0
O=C(c1ccccc1F)N(Cc1cccnc1)Cc1cc2cc3c(cc2[nH]c1=O)OCCO3 | 9 | -2 | 1 | 0 | 2 | 43*
CN(C)S(=O)(=O)c1ccc(C(=O)NCCS(=O)(=O)N2CCN(c3ccc(F)cc3)CC2)cc1 | -6 | 2 | -3 | -44 | 1 | 0
COc1ccc(NC(=S)NC(=NS(=O)(=O)c2ccc(Cl)cc2)c2ccccc2)cc1 | -17 | 0 | -1 | -1 | . | 0
CC(C)Cc1nnc(NC(=O)CSc2nc(N)cc(=O)[nH]2)s1 | -37 | . | . | 2 | + | .
COc1ccc(-c2ccc([C@@H]3[C@@H](CO)N4C(=O)CN(Cc5ccccc5)C[C@H]34)cc2)cc1 | . | 12 | 1 | . | -2 | 0
C[C@@H]1CN([C@@H](C)CO)C(=O)c2cc(C#CCN(C)C)cnc2O[C@H]1CN(C)Cc1ccc(-c2ccccc2)cc1 | . | 0 | 34*! | 3 | . | 0
CC(=O)N1CCCc2cc(S(=O)(=O)Nc3ccccc3C)ccc21 | 8 | -4 | -2 | -4 | 1 | 44*
COc1ccc(C)cc1N(CC(=O)Nc1cccc(N(C)S(C)(=O)=O)c1)S(C)(=O)=O | -4 | 0 | . | -2 | 32* | .
C=CCc1cc(/C=C2/NC(=O)NC2=O)cc(OCC)c1O | 13 | -6 | 1 | 2 | -10 | 43*
Cc1cc(C)c[n+](-c2nc3ccccc3nc2[N-]S(=O)(=O)c2ccc(Br)s2)c1 | 0 | -2 | 1 | . | 4 | 44*
COc1cccc2c1C(=O)c1c(O)c3c(c(O)c1C2=O)C[C@@](O)(C(=O)CO)C[C@@H]3O[C@H]1C[C@H](N)[C@@H](O)[C@H](C)O1 | 1 | . | . | 22 | . | .
CN(CCc1ccccn1)C(=O)CC1C(=O)NCCN1Cc1ccc(-c2ccccc2)cc1 (centres undefined) | 4 | 8 | -1 | -3 | -4 | 44*
N=c1c2c(n(Cc3ccc(Br)cc3)c3c1CCC3)CCCC2 | -6 | -1 | 5 | -11 | 10 | 43*
CCN(CC(=O)Nc1cc(Cl)ccc1C)C(=O)CCOc1ccccc1C | 0 | 11 | -3 | 21 | 4 | .
COc1cc(NC(C)CCCN)c2ncccc2c1 (centres undefined) | 11 | -2 | 31* | 36* | 11 | -1
